Assay outcomes (PubChem BioAssay)
PAD4 FP inh: inhibitors of human PAD4 | Q9UM07 | recombinant PAD4, RCA probe fluorescence polarization | inhibition, % at 6.36 µM | AID 485272 | 330,000 compounds, 0.41% hits;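 active means percent inhibition above a cutoff equal to the mean of all tested compounds plus 3 SD, cut at about 15% in these data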;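 further: 0% = PAD4 with RCA probe and DMSO and 100% = probe without PAD4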
RBBP9 inh: inhibitors of human serine hydrolase RBBP9; O75884; recombinant RBBP9, FP-Rh probe fluorescence polarization; inhibition, % at 7.94 µM; 220,000 compounds, 0.2% hits;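 active means inhibition above the campaign mean of all tested compounds plus 3 SD, cut at about 14% in these data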;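 further: plate controls were DMSO wells with RBBP9 for no effect and wells lacking RBBP9 protein for full effect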
Target sequence (O75884 whole entry, looked up): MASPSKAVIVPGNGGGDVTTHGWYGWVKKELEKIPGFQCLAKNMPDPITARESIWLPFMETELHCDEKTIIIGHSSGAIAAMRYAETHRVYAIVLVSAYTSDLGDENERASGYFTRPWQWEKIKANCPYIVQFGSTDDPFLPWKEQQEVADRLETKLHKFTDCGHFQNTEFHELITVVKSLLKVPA
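Test system: recombinant human RBBP9. Quantity: 2.5 µM RBBP9 dispensing solution, before mixing. Detection: FP readout at 525/598 nm. Reagent: Serine-hydrolase probe FP-Rh, 375 nM pre-mixing. Measure: % inhibition. Control set: DMSO-treated enzyme wells and wells lacking RBBP9. Buffer or medium: Tris-NaCl-Pluronic buffer, pH 8.0. Times: preincubation 30 min plus labeling 45 min at 25 °C.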
PME-1 primary: blocks human protein phosphatase methylesterase 1; Q9Y570; recombinant PME-1, FP-Rh probe fluorescence polarization; inhibition, % at 5.9 µM; 320,000 compounds, 0.53% hits;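 active means inhibition above the campaign mean of all compounds plus 3 SD, cut at about 26% in these data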;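 further: competitive labeling of PME-1 active site by serine hydrolase directed probe; 0% = PME-1 with DMSO and 100% = wells lacking PME-1 enzyme; inhibitors block probe labeling so polarization falls and inhibition rises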
PRMT1 FP inh: inhibitors of human PRMT1; inhibition, % at 2.79 µM; recombinant PRMT1, activity-based probe fluorescence polarization; 370,000 compounds, 1.3% hits; Q99873;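 active means inhibition above about 21% made by adding two undisclosed values, limit read from the data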
Target sequence (Q99873 whole entry, looked up): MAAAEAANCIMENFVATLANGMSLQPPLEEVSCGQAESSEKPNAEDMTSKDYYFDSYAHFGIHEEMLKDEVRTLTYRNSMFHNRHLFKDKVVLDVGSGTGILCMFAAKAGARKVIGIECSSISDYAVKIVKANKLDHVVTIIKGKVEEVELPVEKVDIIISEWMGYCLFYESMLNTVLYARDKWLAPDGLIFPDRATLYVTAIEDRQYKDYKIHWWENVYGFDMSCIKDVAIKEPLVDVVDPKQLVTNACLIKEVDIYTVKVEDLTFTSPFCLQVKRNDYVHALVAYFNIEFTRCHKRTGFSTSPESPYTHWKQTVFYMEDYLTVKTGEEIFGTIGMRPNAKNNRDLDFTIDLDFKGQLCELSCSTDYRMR
GSTO1 counter: GSTO1 inhibition, counter-screen for RBBP9 inhibitors; 300,000 compounds, 1.1% hits; P78417; inhibition, % at 5.96 µM; AID 1974; recombinant GSTO1, activity-based probe fluorescence polarization;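 active means inhibition above the campaign mean inhibition plus 3 SD, cut at about 35% in these data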;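 further: 0% = GSTO1-1 with DMSO and 100% = wells lacking GSTO1-1 enzyme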
Fam108B counter: blocks mouse Fam108B hydrolase in RBBP9 counter-screen; recombinant Fam108B, FP-Rh probe fluorescence polarization; 300,000 compounds, 0.33% hits; inhibition, % at 9.51 µM; AID 1947;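 active means inhibition above the screen mean inhibition plus 3 SD, computed separately per campaign, cut at about 18% in these data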;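 further: inhibitors lower polarization as less probe binds the enzyme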
PAD4 confirm: PAD4 (human) inhibition, confirmed; 1,200 compounds, 28% hits; inhibition, % at 6.36 µM; recombinant PAD4, RCA probe fluorescence polarization; shares compounds with PAD4 FP inh;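 active means mean inhibition across replicates above the hit cutoff set by the earlier primary screen, cut at about 15% in these data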;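 further: inhibitors block active-site labeling by the probe so polarization falls; 0% = PAD4 with probe and DMSO and 100% = probe without PAD4 enzyme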
Starred values were filed as active, the others as inactive; / = no result given. This is a sample that favours compounds with a hit; in the whole collection about 2.3% have one here.

SMILES	PAD4 FP inh	RBBP9 inh	PME-1 primary	PRMT1 FP inh	GSTO1 counter	Fam108B counter	PAD4 confirm
Cn1c(CN2CCOCC2)nnc1SCC(=O)Nc1ccc2c(c1)OCCO2	42.2*	1.1	2.0	-2.8	-4.9	6.0	9.8
CC(=O)N1CCN(c2ccc(NCc3ccc(C)cc3)cc2)CC1	3.3	-1.2	-0.6	9.1	5.2	-0.5	/
COc1cc(C2c3sc(=O)[nH]c3SC3C(=O)N(c4ccc(Br)cc4)C(=O)C32)ccc1O (stereo not drawn)	-0.8	-5.7	2.5	8.0	6.9	0.7	/
C[C@H]1CN([C@@H](C)CO)C(=O)CCCn2cc(nn2)CO[C@@H]1CN(C)C(=O)Nc1ccccc1F	/	/	/	-1.2	/	/	/
CCC(=O)Nc1ccccc1C(=O)C(=O)Nc1ccccc1	19.9*	-7.7	-2.0	-0.2	5.0	3.1	-0.5
Cc1cccc(NC(=O)COC(=O)CCc2c[nH]c3ccccc23)c1C	4.5	/	-4.9	2.4	/	/	/
CCC(C(=O)NCc1ccc(F)cc1)n1nc(C)n2c(cc3occc32)c1=O (stereo not drawn)	-2.5	/	5.5	9.2	-0.1	-0.5	/
O=C(COC(=O)c1cc(=O)[nH]c2ccccc12)c1ccc(Br)cc1	-3.6	-3.8	8.6	2.1	6.2	1.9	/
Cc1ccc(C)n1-n1c(C)nc2scc(-c3ccccc3)c2c1=O	0.0	-0.5	0.5	2.5	0.3	-1.0	/
O=C(Cn1c2ccccc2c2nc3n(c(=O)c21)CCCS3)Nc1ccccc1	1.1	/	-0.3	1.9	3.5	5.7	/
O=C(c1ccc(Cl)c(S(=O)(=O)N2CCOCC2)c1)N1CCCC1	15.8*	/	-5.0	-1.7	3.0	-0.5	0.7
O=C(N/N=C/c1ccc(OCc2ccc(F)cc2)cc1)c1ccccc1	-3.2	1.1	1.8	-0.8	-5.1	2.0	/
Nc1nc2cc(S(=O)(=O)NC3=NCCCCC3)ccc2s1	28.2*	-11.0	3.4	17.0	9.1	5.2	25.3*
O=C(O)CN1C(=O)/C(=C\c2ccccc2OCc2ccc(Cl)cc2)SC1=S	22.4*	/	-3.2	20.6	4.0	3.0	1.8
O=C(O)CCC(=O)c1ccc(-c2ccccc2)cc1	172.2*	-8.9	-4.3	-2.3	-0.5	-2.6	15.9*
O=C1N=c2ccccc2=C1c1sc(=S)n(CC2CCCO2)c1O (stereo not drawn)	-4.0	-6.9	-1.8	-0.5	8.0	-0.3	/
COc1ccc(C2C(C(=O)NCc3cccnc3)c3cc(OC)c(OC)cc3C(=O)N2C)cc1 (stereo not drawn)	0.3	-1.8	2.2	0.7	2.5	0.3	/
Cc1cc(Cl)ccc1Nc1ncccc1C(N)=O	-1.6	-6.3	5.1	-0.1	5.1	-3.6	/
O=C(Nc1ccc(Cl)cc1)Nc1ccc(Cl)c(Cl)c1	-11.7	/	-39.2	-1.9	/	/	/
Cc1cc(C(=O)Nc2nc3ccc(S(C)(=O)=O)cc3s2)c(C)o1	0.7	0.6	2.8	-2.6	-3.9	0.9	/
N#Cc1c(SCc2nc3ccccc3[nH]2)nc2c(c1C(F)(F)F)CCC2	/	-5.1	/	/	/	/	/
CN(C)CCCNc1cn[nH]c(=O)c1Cl	60.4*	-1.3	2.2	-4.8	-5.2	-2.8	3.0
CCOC(=O)c1cc(S(=O)(=O)Nc2ccc(OC)cc2OC)cn1C	30.7*	/	2.5	-2.7	-4.7	0.0	-3.4
CCN(CCO)c1ccc(NC(=S)Nc2cccc(S(=O)(=O)N(C)C)c2)cc1	40.0*	3.9	1.4	8.6	29.4	1.2	-1.3
O=C(COC(=O)c1ccc(O)cc1)Nc1cccc(S(=O)(=O)NC2=NCCCCC2)c1	-1.0	-2.7	-2.9	-1.1	6.5	-2.1	/
SMILES	PAD4 FP inh	RBBP9 inh	PME-1 primary	PRMT1 FP inh	GSTO1 counter	Fam108B counter	PAD4 confirm
Cn1cccc1/C=C1\SC(=S)N(NC(=O)c2ccccc2Cl)C1=O	17.6*	-4.4	0.1	-14.4	0.1	1.8	2.1
CCOC(=O)c1ccc(S(=O)(=O)Nc2nc3cc(S(=O)(=O)NC4=NCCCCC4)ccc3s2)cc1	29.0*	-8.6	0.1	41.0*	-1.8	-0.9	26.0*
CCNC(=O)C1(C)CCCN(Cc2ccc(-c3ccccc3)o2)C1 (stereo not drawn)	/	/	/	-4.9	/	/	/
CCN(C(=O)COC(=O)c1cc(-c2cccc3ccccc23)nc2ccccc12)C1CCS(=O)(=O)C1 (stereo not drawn)	24.1*	-10.7	13.6	8.0	8.3	4.9	12.5
COc1cc(OC)cc(C(=O)Nc2nc(CC(=O)NCCc3ccccc3)cs2)c1	1.3	/	-2.1	4.5	-5.7	-6.0	/
O=c1cc(-c2ccc(Cl)c(Cl)c2)[nH][nH]1	51.2*	-5.9	2.0	3.6	19.1	3.7	-5.1
COc1cnn(-c2ccc(C)cc2)c(=O)c1SCc1ccccc1	-0.5	-4.3	-7.0	0.7	2.8	0.4	/
C=CCOc1ccc(C2NC(=S)NC3=C2CCc2ccccc23)cc1 (stereo not drawn)	1.9	2.5	1.3	4.6	8.5	-0.9	/
COc1ccc(-c2cc(=O)n(CCC#N)[nH]2)cc1	69.7*	-6.7	-0.1	3.8	36.2*	2.3	2.1
COC(=O)c1cc(C)nc(Sc2ccccc2N)n1	68.4*	-11.3	2.9	24.7*	3.0	-2.0	77.9*
CCOC(=O)C1C(=O)OC(C)(C)C1C(C)C(=O)c1ccc(C)cc1 (stereo not drawn)	-1.7	3.5	2.3	-5.0	-5.6	-0.3	/
Cn1c(SCC(=O)Nc2ccc(Br)cn2)nnc1C1CC1	156.4*	/	4.5	10.3	4.1	0.0	23.0*
Fc1ccccc1C1CC(c2ccco2)=Nc2ccccc2S1 (stereo not drawn)	18.8*	-6.0	-0.4	70.7*	-0.7	1.4	3.6
CCN(CC)c1ccc2c(c1)oc(=O)c1c(Cl)cc(=O)oc12	25.8*	-4.0	0.5	/	24.9	10.0	19.1*
Cc1ccc(C2c3c(C)nn(-c4ccc([N+](=O)[O-])cc4)c3N=C3C(=O)Nc4ccccc4N32)cc1 (stereo not drawn)	-4.2	-14.2	-20.2	/	7.0	-21.3	/
Cc1ccnc(NC(=O)c2cc3cc(F)ccc3s2)c1	17.4*	/	-10.2	16.9	-7.8	-9.2	25.1*
CCc1ccc(CNC(=O)C2CCN(S(=O)(=O)N3CCC(C)CC3)CC2)cc1	0.9	/	-0.2	-0.1	4.2	11.1	/
COc1ccc(-c2cc(=O)[nH][nH]2)cc1	55.9*	-8.2	6.3	8.5	23.6	-1.6	-4.9
CCc1ccc(C2CC(=O)N3CN(c4ccccc4)CSC3=C2C#N)cc1 (stereo not drawn)	-2.2	-10.7	-0.9	19.4	-1.4	-0.4	/
COc1cccc(/C=C2\Oc3ccc(O)cc3C2=O)c1O	15.7*	/	5.6	-3.4	-12.5	4.9	4.8
